# From ChEMBL document CHEMBL1255187, “Structure-based design and synthesis of potent, ethylenediamine-based, mammalian farnesyltransferase inhibitors as anticancer agents” (J Med Chem, 2010)
# Species on record: Homo sapiens
# Assay: Selectivity ratio of IC50 for human geranylgeranyltransferase-1 to IC50 for human farnesyltransferase
row,Selectivity ratio,Structure (SMILES)
1,6.7,Cn1cnc(S(=O)(=O)N(CCN(Cc2cncn2C)c2ccc(Br)cc2)Cc2ccccc2)c1
2,19,Cn1cnc(S(=O)(=O)N(Cc2ccccc2)[C@@H]2CC[C@@H](N(Cc3cncn3C)c3ccc(C#N)cc3)C2)c1 (racemic)
3,19,Cn1cnc(S(=O)(=O)N(CCN(Cc2cncn2C)c2ccc(C#N)cc2)Cc2ccoc2)c1
4,6,Cn1cnc(S(=O)(=O)N(CCN(Cc2c[nH]cn2)c2ccc(Br)cc2)Cc2ccccc2)c1
5,> 14,C#CCN(CCN(Cc1cncn1C)c1ccc(C#N)cc1)S(=O)(=O)c1cn(C)cn1
6,65,Cn1cncc1CN(CCN(Cc1ccccc1)S(=O)(=O)C1CC1)c1ccc(C#N)cc1
7,> 16,Cn1cnc(S(=O)(=O)N(CCN(Cc2cncn2C)c2ncc(C#N)cn2)CC2CCN(c3ncccn3)CC2)c1
8,> 156,Cn1cnc(S(=O)(=O)N(CCN(Cc2cncn2C)c2ccc(C#N)cc2F)CC2CCN(c3ncccn3)CC2)c1
9,> 2,Cn1cnc(S(=O)(=O)N(CCN(Cc2cncn2C)c2ccc(C(N)=O)cc2)Cc2ccccc2)c1
10,1.6,Cn1cnc(S(=O)(=O)N(CCN(Cc2c[nH]cn2)c2ccccc2)Cc2ccccc2)c1
11,2.1,Cn1cncc1CN(CCN(CC1CCCCC1)S(=O)(=O)c1ccccn1)c1ccc(C#N)cc1F
12,18,Cn1cnc(S(=O)(=O)N(CCN(Cc2cncn2C)c2c(F)c(F)c(C#N)c(F)c2F)CC2CCN(c3ncccn3)CC2)c1
13,20,Cn1cnc(S(=O)(=O)N(Cc2ccccc2)[C@H]2CCC[C@@H]2N(Cc2cncn2C)c2ccc(C#N)cc2)c1 (racemic)

# Molecular target: Protein farnesyltransferase (Homo sapiens, UniProt P49354+P49356)
# Assay: Inhibition of human farnesyltransferase assessed as incorporation of [3H]FPP into H-Ras-CVLS
# Format: protein-complex assay
# Summary of the method: (§1)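 In vitro radiometric assay measuring transfer of [3H]FPP (FTase) or [3H]GGPP (GGTase-I) onto recombinant H-Ras-CVLS or H-Ras-CVLL, respectively.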
row,IC50 [µM],Structure (SMILES)
1,0.16,CN(C)c1cccc2c(S(=O)(=O)N(CCN(Cc3cncn3C)c3ccc(C#N)cc3)Cc3ccccc3)cccc12
2,0.55,Cn1cnc(S(=O)(=O)N(CCN(Cc2cncn2C)c2ccc(C#N)cc2Cl)CC2CCN(c3ncccn3)CC2)c1
3,0.025,Cn1cncc1CN(CCN(Cc1ccccc1)S(=O)(=O)c1ccccn1)c1ccc(C#N)cc1
4,0.38,Cn1cnc(S(=O)(=O)N(Cc2ccccc2)[C@@H]2CC[C@@H](N(Cc3cncn3C)c3ccc(C#N)cc3)C2)c1 (racemic)
5,0.32,Cn1cnc(S(=O)(=O)N(CCN(Cc2cncn2C)c2ccc(C#N)cc2)Cc2ccoc2)c1
6,0.52,Cn1cnc(S(=O)(=O)N(CCN(Cc2cncn2C)c2ccc(C#N)nc2)CC2CCN(c3ncccn3)CC2)c1
7,> 10,Cn1cnc(S(=O)(=O)N(CCN(Cc2cncn2C)c2ccc(C(=O)O)cc2)Cc2ccccc2)c1
8,0.72,C#CCN(CCN(Cc1cncn1C)c1ccc(C#N)cc1)S(=O)(=O)c1cn(C)cn1
9,0.62,Cn1cnc(S(=O)(=O)N(CCN(Cc2cncn2C)c2ncc(C#N)cn2)CC2CCN(c3ncccn3)CC2)c1
10,0.064,Cn1cnc(S(=O)(=O)N(CCN(Cc2cncn2C)c2ccc(C#N)cc2F)CC2CCN(c3ncccn3)CC2)c1
11,5.3,Cn1cnc(S(=O)(=O)N(CCN(Cc2cncn2C)c2ccc(C(N)=O)cc2)Cc2ccccc2)c1
12,0.072,Cn1cnc(S(=O)(=O)N(CCN(Cc2cncn2C)c2ccc(C#N)cc2)Cc2ccncc2)c1
13,0.078,Cn1cnc(S(=O)(=O)N(CCN(Cc2cncn2C)c2ccc(C#N)cc2)Cc2cccc(C#N)c2)c1
14,5.3,Cc1c(CN(CCN(Cc2cncn2C)c2ccc(C#N)cc2)S(=O)(=O)c2cn(C)cn2)cnn1C
15,0.49,Cn1cnc(S(=O)(=O)N(CCN(Cc2cncn2C)c2c(F)c(F)c(C#N)c(F)c2F)CC2CCN(c3ncccn3)CC2)c1
16,0.45,Cn1cnc(S(=O)(=O)N(Cc2ccccc2)[C@H]2CCC[C@@H]2N(Cc2cncn2C)c2ccc(C#N)cc2)c1 (racemic)

row,Structure (SMILES),IC50 [µM]
1,Cc1ccc(CN(CCN(Cc2cncn2C)c2ccc(C#N)cc2)S(=O)(=O)c2cn(C)cn2)cc1,0.37

# Molecular target: Protein farnesyltransferase (Mus musculus, UniProt Q61239+Q8K2I1)
# Assay: Inhibition of H-Ras farnesylation expressed in mouse NIH3T3 cells
# Format: functional, cell-based
# Summary of the method: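 Oncogenic H-Ras-transformed NIH3T3 cells were treated with a range of inhibitor concentrations. Detection used peroxidase-conjugated secondary antibodies and enhanced chemiluminescence. IC50 is the mean of three independent assays ± SD unless stated otherwise.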
row,IC50 [µM],Structure (SMILES)
1,0.09,Cn1cncc1CN(CCN(Cc1ccccc1)S(=O)(=O)c1ccccn1)c1ccc(C#N)cc1
2,1.6,Cn1cnc(S(=O)(=O)N(CCN(Cc2cncn2C)c2ccc(Br)cc2)Cc2ccccc2)c1
3,0.65,Cn1cnc(S(=O)(=O)N(CCN(Cc2cncn2C)c2ccc(C#N)cc2)Cc2ccoc2)c1
4,> 10,Cn1cnc(S(=O)(=O)N(CCN(Cc2cnc[nH]2)c2ccccc2)Cc2ccccc2)c1
5,1.9,Cn1cnc(S(=O)(=O)N(CCN(Cc2cncn2C)c2ccc(C#N)cc2)Cc2ccccc2)c1
6,5.7,Cn1cnc(S(=O)(=O)N(CCN(Cc2cnc[nH]2)c2ccc(Br)cc2)Cc2ccccc2)c1
7,> 10,Cn1cnc(S(=O)(=O)N(CCN(Cc2cncn2C)c2ccc(C#N)cc2)Cc2ccncc2)c1
8,5,Cn1cnc(S(=O)(=O)N(CCN(Cc2cncn2C)c2ccc(C#N)cc2)Cc2cccc(C#N)c2)c1
9,0.0887,Cn1cncc1CN(CCN(CC1CCCCC1)S(=O)(=O)c1ccccn1)c1ccc(C#N)cc1F

row,Structure (SMILES),IC50 [µM]
1,Cc1ccc(CN(CCN(Cc2cncn2C)c2ccc(C#N)cc2)S(=O)(=O)c2cn(C)cn2)cc1,2

# Molecular target: Geranylgeranyl transferase type 1 (Mus musculus, UniProt Q61239+Q8BUY9)
# Assay: Inhibition of Rap1A geranylgeranylation expressed in mouse NIH3T3 cells
# Format: functional, cell-based
# Summary of the method: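 Oncogenic H-Ras-transformed NIH3T3 cells were treated with a range of inhibitor concentrations. […] Detection used peroxidase-conjugated secondary antibodies and enhanced chemiluminescence. IC50 is the mean of three independent assays ± SD unless stated otherwise.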
row,IC50 [µM],Structure (SMILES)
1,> 10,CN(C)c1cccc2c(S(=O)(=O)N(CCN(Cc3cncn3C)c3ccc(C#N)cc3)Cc3ccccc3)cccc12
2,> 10,Cn1cncc1CN(CCN(Cc1ccccc1)S(=O)(=O)c1ccccn1)c1ccc(C#N)cc1
3,> 10,Cn1cnc(S(=O)(=O)N(CCN(Cc2cncn2C)c2ccc(Br)cc2)Cc2ccccc2)c1
4,> 10,Cn1cnc(S(=O)(=O)N(CCN(Cc2cncn2C)c2ccc(C#N)cc2)Cc2ccoc2)c1
5,> 10,Cn1cnc(S(=O)(=O)N(CCN(Cc2cnc[nH]2)c2ccccc2)Cc2ccccc2)c1
6,> 10,Cn1cnc(S(=O)(=O)N(CCN(Cc2cncn2C)c2ccc(C#N)cc2)Cc2ccccc2)c1
7,> 10,Cn1cnc(S(=O)(=O)N(CCN(Cc2cnc[nH]2)c2ccc(Br)cc2)Cc2ccccc2)c1
8,> 10,C#CCN(CCN(Cc1cncn1C)c1ccc(C#N)cc1)S(=O)(=O)c1cn(C)cn1
9,> 10,Cn1cnc(S(=O)(=O)N(CCN(Cc2cncn2C)c2ccc(C#N)cc2)Cc2ccncc2)c1
10,> 10,Cn1cnc(S(=O)(=O)N(CCN(Cc2cncn2C)c2ccc(C#N)cc2)Cc2cccc(C#N)c2)c1
11,2.7,Cn1cncc1CN(CCN(CC1CCCCC1)S(=O)(=O)c1ccccn1)c1ccc(C#N)cc1F

row,Structure (SMILES),IC50 [µM]
1,Cc1ccc(CN(CCN(Cc2cncn2C)c2ccc(C#N)cc2)S(=O)(=O)c2cn(C)cn2)cc1,> 10

# Molecular target: Geranylgeranyl transferase type I (Homo sapiens, UniProt P49354+P53609)
# Assay: Inhibition of human geranylgeranyltransferase-1 assessed as incorporation of [3H]GGPP into H-Ras-CVLL
# Format: protein-complex assay
# Summary of the method: as §1
row,IC50 [µM],Structure (SMILES)
1,10,CN(C)c1cccc2c(S(=O)(=O)N(CCN(Cc3cncn3C)c3ccc(C#N)cc3)Cc3ccccc3)cccc12
2,> 10,Cn1cnc(S(=O)(=O)N(CCN(Cc2cncn2C)c2ccc(C#N)cc2Cl)CC2CCN(c3ncccn3)CC2)c1
3,0.82,Cn1cncc1CN(CCN(Cc1ccccc1)S(=O)(=O)c1ccccn1)c1ccc(C#N)cc1
4,7.05,Cn1cnc(S(=O)(=O)N(Cc2ccccc2)[C@@H]2CC[C@@H](N(Cc3cncn3C)c3ccc(C#N)cc3)C2)c1 (racemic)
5,6.1,Cn1cnc(S(=O)(=O)N(CCN(Cc2cncn2C)c2ccc(C#N)cc2)Cc2ccoc2)c1
6,> 10,Cn1cnc(S(=O)(=O)N(CCN(Cc2cncn2C)c2ccc(C#N)nc2)CC2CCN(c3ncccn3)CC2)c1
7,> 10,Cn1cnc(S(=O)(=O)N(CCN(Cc2cnc[nH]2)c2ccccc2)Cc2ccccc2)c1
8,2.7,Cn1cnc(S(=O)(=O)N(CCN(Cc2cncn2C)c2ccc(C#N)cc2)Cc2ccccc2)c1
9,> 10,Cn1cnc(S(=O)(=O)N(CCN(Cc2cncn2C)c2ccc(C(=O)O)cc2)Cc2ccccc2)c1
10,> 10,C#CCN(CCN(Cc1cncn1C)c1ccc(C#N)cc1)S(=O)(=O)c1cn(C)cn1
11,> 10,Cn1cnc(S(=O)(=O)N(CCN(Cc2cncn2C)c2ncc(C#N)cn2)CC2CCN(c3ncccn3)CC2)c1
12,> 10,Cn1cnc(S(=O)(=O)N(CCN(Cc2cncn2C)c2ccc(C#N)cc2F)CC2CCN(c3ncccn3)CC2)c1
13,> 10,Cn1cnc(S(=O)(=O)N(CCN(Cc2cncn2C)c2ccc(C(N)=O)cc2)Cc2ccccc2)c1
14,> 10,Cn1cnc(S(=O)(=O)N(CCN(Cc2cncn2C)c2ccc(C#N)cc2)Cc2ccncc2)c1
15,> 10,Cc1c(CN(CCN(Cc2cncn2C)c2ccc(C#N)cc2)S(=O)(=O)c2cn(C)cn2)cnn1C
16,8.75,Cn1cnc(S(=O)(=O)N(CCN(Cc2cncn2C)c2c(F)c(F)c(C#N)c(F)c2F)CC2CCN(c3ncccn3)CC2)c1
17,9.15,Cn1cnc(S(=O)(=O)N(Cc2ccccc2)[C@H]2CCC[C@@H]2N(Cc2cncn2C)c2ccc(C#N)cc2)c1 (racemic)

row,Structure (SMILES),IC50 [µM]
1,Cc1ccc(CN(CCN(Cc2cncn2C)c2ccc(C#N)cc2)S(=O)(=O)c2cn(C)cn2)cc1,0.58
